# The source made the active and inactive calls. No cut-off for these calls is given here.
# Tests used:
# Staphylococcus aureus [1] = assay: Antibacterial activity against vancomycin resistant Staphylococcus aureus 12 assessed as inhibition of bacterial growth at 0.5 ug/ml incubated for 18 to 20 hrs by CLSI protocol based broth microdilution method; type: functional, organism-based; conditions: dose 0.5 µg/ml, time 18-20 hrs
# Staphylococcus aureus [2] = assay: Antibacterial activity against vancomycin resistant Staphylococcus aureus 10 assessed as inhibition of bacterial growth at 0.5 ug/ml incubated for 18 to 20 hrs by CLSI protocol based broth microdilution method; type: functional, organism-based; conditions: dose 0.5 µg/ml, time 18-20 hrs
# Staphylococcus aureus [3] = assay: Post antibiotic effect against methicillin resistant Staphylococcus aureus NRS384 USA300 assessed as time required for 1 log10 increase in CFU at 5 times of MIC incubated for 2 hrs followed by replacement with drug free medium and measured after 18-24 hrs; type: functional
# Method in brief: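 MRSA USA300 at ~10^6 CFU mL−1 was exposed for 2 h to 5× MIC of test agent, with vancomycin or DMSO as controls. Drug was removed by 1:1000 dilution in fresh TSB. Cultures were incubated at 37 °C with 180 rpm shaking and sampled hourly for 8 h, with viable counts on MSA read after 18–24 h. PAE = T − C, where T and C are the times for a 1 log10 rise in the test and control cultures.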
# Staphylococcus aureus [4] = assay: Antibacterial activity against methicillin sensitive Staphylococcus aureus 6538 assessed as inhibition of bacterial growth at 0.5 ug/ml incubated for 18 to 20 hrs by CLSI protocol based broth microdilution method; type: functional, organism-based; conditions: dose 0.5 µg/ml, time 18-20 hrs
# Method in brief: (§1)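 Staphylococcal and E. coli strains were diluted from a 0.5 McFarland suspension in cation-adjusted Mueller Hinton broth to ~5 × 10^5 CFU mL−1. They were incubated with serial dilutions of test agent in broth microdilution, and the MIC was recorded.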
# Staphylococcus aureus [5] = assay: Antibacterial activity against vancomycin resistant Staphylococcus aureus 9 assessed as inhibition of bacterial growth at 0.5 ug/ml incubated for 18 to 20 hrs by CLSI protocol based broth microdilution method; type: functional, organism-based; conditions: dose 0.5 µg/ml, time 18-20 hrs
# Staphylococcus aureus [6] = assay: Antibacterial activity against methicillin resistant Staphylococcus aureus 384 assessed as inhibition of bacterial growth at 0.5 ug/ml incubated for 18 to 20 hrs by CLSI protocol based broth microdilution method; type: functional, organism-based; conditions: dose 0.5 µg/ml, time 18-20 hrs
# Staphylococcus aureus [7] = assay: Antibacterial activity against methicillin sensitive Staphylococcus aureus 107 assessed as inhibition of bacterial growth at 0.5 ug/ml incubated for 18 to 20 hrs by CLSI protocol based broth microdilution method; type: functional, organism-based; conditions: dose 0.5 µg/ml, time 18-20 hrs; method in brief: as §1
# Staphylococcus aureus [8] = assay: Antibacterial activity against methicillin resistant Staphylococcus aureus 385 assessed as inhibition of bacterial growth at 0.5 ug/ml incubated for 18 to 20 hrs by CLSI protocol based broth microdilution method; type: functional, organism-based; conditions: dose 0.5 µg/ml, time 18-20 hrs
# Staphylococcus aureus [9] = assay: Antibacterial activity against methicillin resistant Staphylococcus aureus 119 assessed as inhibition of bacterial growth at 0.5 ug/ml incubated for 18 to 20 hrs by CLSI protocol based broth microdilution method; type: functional, organism-based; conditions: dose 0.5 µg/ml, time 18-20 hrs
# Staphylococcus aureus [10] = assay: Antibacterial activity against methicillin resistant Staphylococcus aureus 386 assessed as inhibition of bacterial growth at 0.5 ug/ml incubated for 18 to 20 hrs by CLSI protocol based broth microdilution method; type: functional, organism-based; conditions: dose 0.5 µg/ml, time 18-20 hrs
# Staphylococcus aureus [11] = assay: Antibacterial activity against methicillin resistant Staphylococcus aureus 123 assessed as inhibition of bacterial growth at 0.5 ug/ml incubated for 18 to 20 hrs by CLSI protocol based broth microdilution method; type: functional, organism-based; conditions: dose 0.5 µg/ml, time 18-20 hrs
# Enterococcus faecalis = assay: Antibacterial activity against Enterococcus faecalis 51299 assessed as inhibition of bacterial growth incubated for 18 to 20 hrs by CLSI protocol based broth microdilution method; type: functional; conditions: time 18-20 hrs
# Method in brief: (§2)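 Enterococci and L. monocytogenes were diluted from a 0.5 McFarland suspension in TSB. They were incubated with serial dilutions of test agent in broth microdilution, and the MIC was recorded.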
# Staphylococcus aureus [12] = assay: Antibacterial activity against vancomycin resistant Staphylococcus aureus 12 assessed as inhibition of bacterial growth incubated for 18 to 20 hrs by CLSI protocol based broth microdilution method; type: functional; conditions: time 18-20 hrs
# Method in brief: (§3)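 Broth microdilution against staphylococcal clinical isolates. Each strain was prepared as a 0.5 McFarland suspension and diluted in cation-adjusted Mueller Hinton broth to ~5 × 10^5 CFU mL−1. Serial dilutions of test agents in DMSO stock were incubated with the bacteria, and the MIC was recorded.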
# [13] = system: Staphylococcus epidermidis; assay: Antibacterial activity against Staphylococcus epidermidis 101 assessed as inhibition of bacterial growth incubated for 18 to 20 hrs by CLSI protocol based broth microdilution method; type: functional; conditions: time 18-20 hrs; method in brief: as §1
# Staphylococcus aureus [14] = assay: Antibacterial activity against methicillin sensitive Staphylococcus aureus 6538 assessed as inhibition of bacterial growth incubated for 18 to 20 hrs by CLSI protocol based broth microdilution method; type: functional; conditions: time 18-20 hrs; method in brief: as §3
# Staphylococcus aureus [15] = assay: Antibacterial activity against methicillin resistant Staphylococcus aureus 384 assessed as inhibition of bacterial growth incubated for 18 to 20 hrs by CLSI protocol based broth microdilution method; type: functional; conditions: time 18-20 hrs; method in brief: as §3
# Staphylococcus aureus [16] = assay: Antibacterial activity against methicillin resistant Staphylococcus aureus 119 assessed as inhibition of bacterial growth incubated for 18 to 20 hrs by CLSI protocol based broth microdilution method; type: functional; conditions: time 18-20 hrs; method in brief: as §3
# Listeria monocytogenes = assay: Antibacterial activity against Listeria monocytogenes 19111 assessed as inhibition of bacterial growth incubated for 18 to 20 hrs by CLSI protocol based broth microdilution method; type: functional; conditions: time 18-20 hrs; method in brief: as §2
# Streptococcus pyogenes [17] = assay: Antibacterial activity against Streptococcus pyogenes MGAS 9882 assessed as inhibition of bacterial growth incubated for 18 to 20 hrs by CLSI protocol based broth microdilution method; type: functional; conditions: time 18-20 hrs
# Method in brief: (§4)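 Streptococci were diluted from a 0.5 McFarland suspension in cation-adjusted Mueller Hinton broth with 5% lysed horse blood. They were incubated with serial dilutions of test agent in broth microdilution, and the MIC was recorded.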
# Staphylococcus aureus [18] = assay: Antibacterial activity against methicillin resistant Staphylococcus aureus 386 assessed as inhibition of bacterial growth incubated for 18 to 20 hrs by CLSI protocol based broth microdilution method; type: functional; conditions: time 18-20 hrs; method in brief: as §3
# Streptococcus pneumoniae [19] = assay: Antibacterial activity against Streptococcus pneumoniae 51916 assessed as inhibition of bacterial growth incubated for 18 to 20 hrs by CLSI protocol based broth microdilution method; type: functional; conditions: time 18-20 hrs; method in brief: as §4
# Staphylococcus aureus [20] = assay: Antibacterial activity against vancomycin resistant Staphylococcus aureus 10 assessed as inhibition of bacterial growth incubated for 18 to 20 hrs by CLSI protocol based broth microdilution method; type: functional; conditions: time 18-20 hrs; method in brief: as §3
# Streptococcus mutans = assay: Antibacterial activity against Streptococcus mutans 25175 assessed as inhibition of bacterial growth incubated for 18 to 20 hrs by CLSI protocol based broth microdilution method; type: functional; conditions: time 18-20 hrs; method in brief: as §4
# Streptococcus pneumoniae [21] = assay: Antibacterial activity against Streptococcus pneumoniae 700677 assessed as inhibition of bacterial growth incubated for 18 to 20 hrs by CLSI protocol based broth microdilution method; type: functional; conditions: time 18-20 hrs; method in brief: as §4
# Staphylococcus aureus [22] = assay: Antibacterial activity against methicillin resistant Staphylococcus aureus NRS384 USA300 assessed as inhibition of bacterial growth incubated for 18 to 20 hrs by CLSI protocol based broth microdilution method; type: functional; conditions: time 18-20 hrs, read-out: MIC; method in brief: as §3
# Streptococcus pyogenes [23] = assay: Antibacterial activity against Streptococcus pyogenes MGAS 1882 assessed as inhibition of bacterial growth incubated for 18 to 20 hrs by CLSI protocol based broth microdilution method; type: functional; conditions: time 18-20 hrs; method in brief: as §4
# Staphylococcus aureus [24] = assay: Antibacterial activity against methicillin sensitive Staphylococcus aureus 107 assessed as inhibition of bacterial growth incubated for 18 to 20 hrs by CLSI protocol based broth microdilution method; type: functional; conditions: time 18-20 hrs; method in brief: as §3
# Staphylococcus aureus [25] = assay: Antibacterial activity against methicillin resistant Staphylococcus aureus 385 assessed as inhibition of bacterial growth incubated for 18 to 20 hrs by CLSI protocol based broth microdilution method; type: functional; conditions: time 18-20 hrs; method in brief: as §3
# Vero = assay: Cytotoxicity against African green monkey Vero cells assessed as reduction in cell viability at 64 ug/ml incubated for 24 hrs by MTS assay; type: toxicity, cell-based; conditions: chlorocebus sabaeus, dose 64 µg/ml
# Method in brief: (§5)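 Vero or HaCaT cells were exposed to 32, 64 and 128 μg mL−1 compound in triplicate for 24 h at 37 °C, 5% CO2, with a DMSO control. MTS was then added for 4 h and OD490 read. Analysis used two-way ANOVA with Dunnett's post hoc test (p < 0.05).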
# Staphylococcus aureus [26] = assay: Antibacterial activity against vancomycin resistant Staphylococcus aureus 9 assessed as inhibition of bacterial growth incubated for 18 to 20 hrs by CLSI protocol based broth microdilution method; type: functional; conditions: time 18-20 hrs; method in brief: as §3
# Staphylococcus aureus [27] = assay: Antibacterial activity against methicillin resistant Staphylococcus aureus 123 assessed as inhibition of bacterial growth incubated for 18 to 20 hrs by CLSI protocol based broth microdilution method; type: functional; conditions: time 18-20 hrs; method in brief: as §3
# Enterococcus faecium = assay: Antibacterial activity against Enterococcus faecium 700221 assessed as inhibition of bacterial growth incubated for 18 to 20 hrs by CLSI protocol based broth microdilution method; type: functional; conditions: time 18-20 hrs; method in brief: as §2
# [28] = Cytotoxicity against human HaCaT cells assessed as tolerance by measuring cell viability at 64 ug/ml incubated for 24 hrs by MTS assay relative to control; type: toxicity, cell-based; conditions: at 64 µg/mL, read-out: Activity; method in brief: as §5
Compound,Activity (Staphylococcus aureus [1]),Activity (Staphylococcus aureus [2]),Activity (Staphylococcus aureus [4]),Activity (Staphylococcus aureus [5]),Activity (Staphylococcus aureus [6]),Activity (Staphylococcus aureus [7]),Activity (Staphylococcus aureus [8]),Activity (Staphylococcus aureus [9]),Activity (Staphylococcus aureus [10]),Activity (Staphylococcus aureus [11]),MIC (Staphylococcus aureus [22]) [µg/mL],Activity (Vero),also measured
CN[C@H](CC(C)C)C(=O)N[C@H]1C(=O)N[C@@H](CC(N)=O)C(=O)N[C@H]2C(=O)N[C@H]3C(=O)N[C@H](C(=O)N[C@H](C(=O)O)c4cc(O)cc(O)c4-c4cc3ccc4O)[C@H](O)c3ccc(c(Cl)c3)Oc3cc2cc(c3O[C@@H]2O[C@H](CO)[C@@H](O)[C@H](O)[C@H]2O[C@H]2C[C@](C)(N)[C@H](O)[C@H](C)O2)Oc2ccc(cc2Cl)[C@H]1O [VANCOMYCIN],Active,Active,Active,Active,Active,Active,Active,Active,Active,Active,,,Time (Staphylococcus aureus [3]): 4 h
CCCCC#Cc1ccc(NC(=O)Nc2ccc(/C(C)=N/NC(=N)N)cc2)cc1,Active,Active,Active,Active,Active,Active,Active,Active,Active,Active,0.5,Non-Toxic,MIC (Enterococcus faecalis): 0.5 µg/mL; MIC (Staphylococcus aureus [12]): 0.5 µg/mL; MIC [13]: 0.5 µg/mL; MIC (Staphylococcus aureus [14]): 0.5 µg/mL; MIC (Staphylococcus aureus [15]): 0.5 µg/mL; MIC (Staphylococcus aureus [16]): 0.5 µg/mL; MIC (Listeria monocytogenes): 0.5 µg/mL; MIC (Streptococcus pyogenes [17]): 0.5 µg/mL; MIC (Staphylococcus aureus [18]): 0.5 µg/mL; MIC (Streptococcus pneumoniae [19]): 0.5 µg/mL; MIC (Staphylococcus aureus [20]): 0.5 µg/mL; MIC (Streptococcus mutans): 0.5 µg/mL; MIC (Streptococcus pneumoniae [21]): 0.5 µg/mL; MIC (Streptococcus pyogenes [23]): 0.5 µg/mL; MIC (Staphylococcus aureus [24]): 0.5 µg/mL; MIC (Staphylococcus aureus [25]): 0.5 µg/mL; MIC (Staphylococcus aureus [26]): 0.5 µg/mL; MIC (Staphylococcus aureus [27]): 0.5 µg/mL; MIC (Enterococcus faecium): 0.5 µg/mL
CCCCCCC#Cc1ccc(NC(=O)Nc2ccc(/C(C)=N/NC(=N)N)cc2)cc1,Active,Active,Active,Active,Active,Active,Active,Active,Active,Active,0.5,Non-Toxic,"viability at 24 h, 64 ug/ml [28]: 100%"

# From ChEMBL document CHEMBL5230171, “Expanding the structure-activity relationships of alkynyl diphenylurea scaffold as promising antibacterial agents” (RSC Med Chem, 2023)
